An excerpt weighted towards active compounds, which were near 2.7% of everything screened.
Rpn11 block: Rpn11 (PSMD14) deubiquitinase inhibitors, primary screen, biochemical, fluorescence polarization, uHTS. 26S proteasome non-ATPase regulatory subunit 14 (Homo sapiens), O00487. hit rate 0.59% among 360,000. human 26S proteasome, Ub4-pepOG fluorescence polarization; 20S core pre-blocked with epoxomicin. inhibition, % at 20 µM;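 active = inhibition at 20 µM, scaled to each plate's controls, above about 33%, limit read from the data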
Target sequence (O00487 whole entry, looked up): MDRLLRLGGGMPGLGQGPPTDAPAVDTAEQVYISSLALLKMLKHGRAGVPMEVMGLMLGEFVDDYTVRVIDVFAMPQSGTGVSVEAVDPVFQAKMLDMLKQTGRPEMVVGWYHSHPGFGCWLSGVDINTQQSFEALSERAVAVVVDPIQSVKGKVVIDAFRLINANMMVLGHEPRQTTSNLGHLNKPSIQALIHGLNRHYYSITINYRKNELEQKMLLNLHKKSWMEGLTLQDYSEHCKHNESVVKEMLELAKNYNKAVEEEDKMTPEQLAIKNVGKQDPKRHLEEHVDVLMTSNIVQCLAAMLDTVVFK
PP1 inh: PP1-alpha phosphatase inhibitors, primary screen, counter-screen for PP5 inhibitor project, biochemical, fluorescence, OMFP substrate, single point | Serine/threonine-protein phosphatase PP1-alpha catalytic subunit (Homo sapiens), P62136 | purified PP1alpha | inhibition, % at 6.7 µM | hit rate 0.9% among 320,000;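 active = inhibition above the mean inhibition of all tested compounds plus 3 SD, computed separately for each screening campaign, cut at about 15% in these data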
HNF4A DNA FP: change in binding of human HNF4A to DNA, primary screen, biochemical, fluorescence polarization, FITC-DNA; 1 h; hit rate 0.3% among 360,000; Hepatocyte nuclear factor 4-alpha (Homo sapiens), P41235; activity change, % at 10 µM; in the data active = activity change above about 30%, passing the limit was not always enough
CSN deneddyl inh: inhibitors of CSN-mediated cullin deneddylation, primary screen, biochemical, fluorescence polarization, uHTS; COP9 signalosome complex subunit 5 (Homo sapiens), Q92905; Purified CSN, SCF-Nedd8-OG deneddylation; inhibition, % at 12.5 µM; hit rate 0.38% among 360,000;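 active = pattern-corrected inhibition above about 35%, with an unprinted fluorescence ratio check between 0.5 and 1.5, limit read from the data, passing the limit was not always enough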;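 also: 0% = enzyme with substrate and 100% = substrate without enzyme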
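Detection – fluorescence polarization · System – HEK293T-derived human Csn5 enzyme · Controls – substrate-only high control, full reaction low control · Timing – 90 min, room temperature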
NadD inh: inhibitors of S. aureus NadD, primary screen, biochemical, colorimetric, uHTS. Nicotinate-nucleotide adenylyltransferase NadD (Staphylococcus aureus N315). hit rate 0.78% among 360,000. purified NadD enzyme, colorimetric absorbance read-out. inhibition, % at 20 µM; in the data active = inhibition above about 26%
TPT1 inh: Candida albicans TPT1 enzyme inhibitors, primary screen, biochemical, fluorescence polarization. recombinant caTPT1, FP RNA substrate dephosphorylation. hit rate 0.81% among 300,000. AID 1962, 2009. inhibition, % at 5 µM. tRNA 2'-phosphotransferase TPT1 (Candida albicans SC5314);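 active = inhibition above the mean of all tested compounds plus 3 SD, set per screening campaign, cut at about 24% in these data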;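 also: plate controls were DMSO alone for no effect and ferristatin control at 100 nM for full effect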
An asterisk follows results filed as active.

What do the screens show for `Cc1ccc(S(=O)(=O)/N=C2/C=C(Sc3ncn[nH]3)C(=O)c3ccccc32)cc1`?
Rpn11 block: 10; PP1 inh: 4; HNF4A DNA FP: 1; CSN deneddyl inh: 23; NadD inh: 50*; TPT1 inh: -6

How did O=C(C(O)c1ccccc1)N1CCN(S(=O)(=O)c2ccc(OC(F)(F)F)cc2)CC1 (centres undefined) do in these assays?
HNF4A DNA FP: 5; CSN deneddyl inh: 2

What do the screens show for `CC(=O)Nc1ccc(CN(C)c2c(C)nc3ccc(C(=O)Nc4ccc(Cl)c(Cl)c4)cn23)cc1`?
Rpn11 block: 6; HNF4A DNA FP: 1; CSN deneddyl inh: -2; NadD inh: 8

Results for O=C(O)C1=CC(=C(c2ccc(O)c(C(=O)O)c2)c2ccc(O)c(C(=O)O)c2)C=CC1=O ?
PP1 inh: 82*; TPT1 inh: 101*

Results for COc1ccc(C(=O)NC2CC3CCCC(C2)N3Cc2ccccc2)cc1OC (centres undefined) ?
Rpn11 block: -1; PP1 inh: -3; HNF4A DNA FP: 3; CSN deneddyl inh: 0; NadD inh: -3; TPT1 inh: -2

Results for O=C(CCNS(=O)(=O)c1cccc(C(F)(F)F)c1)NCc1ccco1 ?
Rpn11 block: -2; HNF4A DNA FP: -3; CSN deneddyl inh: 2; NadD inh: -6

Results for COc1ccc(C(=O)CCC(=O)N2CCN(c3ccc([N+](=O)[O-])cc3)CC2)cc1 ?
Rpn11 block: 2; PP1 inh: 16*; HNF4A DNA FP: 0; CSN deneddyl inh: 4; NadD inh: 2; TPT1 inh: 4

What do the screens show for `N=c1c2c(-c3ccccc3)c(-c3ccccc3)n(Cc3ccccc3)c2ncn1CCCn1ccnc1`?
Rpn11 block: 1; PP1 inh: 15*; HNF4A DNA FP: 1; CSN deneddyl inh: 0; NadD inh: 22; TPT1 inh: 2

How did COC(=O)[C@]12CCCCC=C1N(Cc1ccc3c(c1)OCO3)C(=O)[C@H](CC(=O)NCC1CCCCC1)C2 do in these assays?
HNF4A DNA FP: -2; CSN deneddyl inh: -2

Results for CC(=O)c1ccc2c(c1)C1C=CCC1C(c1cc3c(cc1Br)OCO3)N2 (centres undefined) ?
Rpn11 block: 2; PP1 inh: 6; HNF4A DNA FP: -7; CSN deneddyl inh: 1; NadD inh: 20; TPT1 inh: 5

What do the screens show for `Cc1ccnc(SCc2ccc(C(=O)O)cc2)n1`?
Rpn11 block: -3; PP1 inh: 2; HNF4A DNA FP: 69*; CSN deneddyl inh: 2; NadD inh: -4; TPT1 inh: 2

Results for COc1ccc([C@H]2CC(=O)C=C(c3ccc(Cl)c(F)c3)C2)cc1 ?
Rpn11 block: 3; PP1 inh: 2; HNF4A DNA FP: -1; CSN deneddyl inh: 3; NadD inh: -5

What do the screens show for `COCCn1c(C)cc(/C=N/NC(=O)c2cc3ccccc3cc2O)c1C`?
Rpn11 block: 16; PP1 inh: 6; HNF4A DNA FP: 2; CSN deneddyl inh: 6; NadD inh: 35*

What do the screens show for `COc1ccc(Nc2sc(C(=O)Nc3cccc(Cl)c3)c(N)c2C(=O)Nc2ccccc2OC)cc1`?
PP1 inh: 9; TPT1 inh: 3

Results for COc1ccc(NC(=O)C2CCN(S(=O)(=O)c3ccc4c(c3)NC(=O)C(C)S4)CC2)cc1 (centres undefined) ?
Rpn11 block: 8; PP1 inh: -2; HNF4A DNA FP: -1; CSN deneddyl inh: -1; NadD inh: -4; TPT1 inh: 1
